# Compound activity (PubChem BioAssay)
# Autophagy mod: autophagy modulation, high-content screen; MEF GFP-LC3 puncta imaging; test concentration mostly 10 µM; calls only at 10 µM (by protocol); 190,000 tested, 0.98% active; AID 463193;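 active means percentage of spot-positive cells more than 3 SD above its plate mean, without a fluorescence outlier flag or 80% toxicity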
# CHOP inhibitor: blocks CHOP induction under ER stress; CHO-K1 CHOP-promoter luciferase, tunicamycin-induced, 15-18 h; AID 2732; inhibition, % at 10 µM; 220,000 tested, 3.8% active;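 active means compounds that reduced the stress-induced luciferase reporter signal by more than about 70% of percent inhibition, limit read from the data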
# b-catenin transl: beta-catenin nuclear translocation modulation | HeLa beta-catenin nuclear translocation, immunofluorescence imaging | nuclear translocation activity, % at 5 µM | 190,000 tested, 0.3% active;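 active means nuclear translocation activity above 50% at 5 µM, with a well cell count of 50 or more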;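 further: per-cell ratio of nuclear to cytoplasmic median beta-catenin stain intensity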
#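 Test system: human HeLa cells, native beta-catenin. Compound dosing: 5 µM primary single dose, 0.1% DMSO, 0.02–20 µM confirmation series. Incubation: compound exposure 24 h at 37°C. Detection: beta-catenin immunostaining with DAPI counterstain, 20x imaging, 6 fields/well. Read-out basis: Nuclear/cytoplasmic beta-catenin signal ratio, % activation.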
# MT stabilizer: stabilizes microtubules in HeLa cells; HeLa tubulin immunostaining HCS, 24 h; share of cells brighter than vehicle mean+2SD; % tubulin-high responders, % at 10 µM; 200,000 tested, 0.83% active; AID 2205;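 active means plate Z-score above 3 for both tubulin-high and condensed-nucleus cell shares, with cell loss under 80%, at 10 µM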;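 further: anti alpha tubulin signal scored within the nucleus-defined area of each cell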
# Lmaj promast: inhibitors of Leishmania major promastigote growth. Leishmania major promastigotes, resazurin fluorescence viability. inhibition, % at 10 µM. 200,000 tested, 9% active; in the data active means inhibition above about 50%;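 further: promastigotes grown with compound for 44 hours at 28 °C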
# Dynein transport: blocks dynein driven cargo transport along microtubules. z-score, hits read low. 3617.4 mouse cells, GR-EGFP nuclear translocation imaging; test concentration mostly 20 µM; stimulated with dexamethasone, 1 µM; stronger effect = lower value. 220,000 tested, 0.47% active. AID 1381;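 active means plate z-score of nuclear minus cytoplasmic receptor signal below a set negative limit, without overly bright fluorescence or cell loss, cut at about -3.5 in these data, passing the limit was not always enough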;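 further: z-score of nuclear minus cytoplasmic ring GR-EGFP intensity difference per well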
#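 Buffer or medium: tetracycline-free induction medium containing charcoal-stripped FBS / Reagent: dexamethasone agonist, 1.0 µM final, for 30 min / Technique: automated 10x imaging of fixed Hoechst-stained cells / Times: induction 48 h, compound 1 h, agonist 30 min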
# Hits are given with their value; . = inactive; / = no result given; + = active, no number. A selection: hits, their analogues and other compounds. The true share with any hit is near 12%.
SMILES,Autophagy mod,CHOP inhibitor,b-catenin transl,MT stabilizer,Lmaj promast,Dynein transport
COc1cccc(NC(=O)Nc2cc(C(=O)O)ccc2C)c1,.,.,.,.,.,.
CC(=O)c1ccc(NC(=S)N2CCN(c3cccc(Cl)c3)CC2)cc1,.,.,.,.,.,.
CCC(C)c1ccccc1NC(=O)COC(=O)c1ccc2[nH]c3c(c2c1)CCCC3 (centres undefined),.,.,.,13,.,.
COc1ccccc1NC(=O)/C=C1\NC(=O)CS1,.,.,.,.,88,.
O=C1C(=O)c2ccccc2C(O)=C1c1ccccc1F,/,.,.,/,/,.
Cn1c(C(=O)N2CCCC(C(=O)NCCCSC3CCCCC3)C2)cc2sccc21 (centres undefined),.,74,.,.,.,.
COc1cc(OC)cc(C(=O)NNC(=O)c2ccccn2)c1,.,.,.,.,93.0,.
CCOc1ccc(-n2c(=O)c3c4c(sc3n(CC(=O)NCc3ccco3)c2=O)CCC4)cc1,.,70,.,.,.,.
Cc1onc(-c2ccccc2)c1C(=O)N1CC(C)OC(C)C1 (centres undefined),.,.,.,.,.,.
O=C(O)/C=C/c1cn(Cc2ccccc2Cl)nc1-c1ccccc1,/,.,.,/,/,.
Cc1ccc(NCCC(=O)c2cccc([N+](=O)[O-])c2)c(C)c1,.,.,.,.,97.1,.
CCCNC(=O)Cn1c(=O)cnc2ccccc21,.,.,.,.,.,.
CN1CCN(C(=S)c2ccc(N(C)C)cc2)CC1,.,.,.,.,94,.
O=[N+]([O-])c1ccc(/C=N/NC(=S)Nc2ccccc2)o1,.,.,.,.,50.4,.
O=C(c1ccccc1Nc1ccc(SC(F)F)cc1)N1CCCCCC1,.,86.5,/,.,.,.
Cc1ccc(S(=O)(=O)N2CCC(C(=O)NCc3ccccc3Cl)CC2)cc1,.,.,.,.,73,.
CCCC(=O)Nc1sc(Cc2ccccc2)c(C)c1C(N)=O,.,.,.,.,.,.
CCOC(=O)C1CCN(Cc2ccc(OC)c(C)c2OC)CC1,.,.,.,.,63.8,.
CN(CC(=O)Nc1cccc(F)c1)C(=O)CCCc1cccs1,.,.,.,.,.,.
CCOC(=O)c1c(NC(=O)CN2C(=O)NC3(CCC(C)CC3)C2=O)sc(C)c1-c1ccc(C)cc1 (centres undefined),.,82,.,.,.,.
COc1ccc(C(=O)NCC(C)(C)SCc2c(C)cc(C)cc2C)cc1,.,73,.,.,.,.
CCOc1ccc(Nc2nc(NCC3CCCO3)c3ccccc3n2)cc1 (centres undefined),+,.,.,.,101,.
CCOC(=O)c1c(NC(=O)CN2C(=O)NC3(CCCCC3)C2=O)sc(C)c1-c1ccc(C)cc1,.,71,.,.,.,.
CN1CCN(CC(=O)Nc2nnc(-c3cccs3)s2)CC1,.,.,/,.,.,.
CCOC(=O)CN(c1ccccn1)S(=O)(=O)c1ccc(OC)cc1,.,.,.,.,.,.
SMILES,Autophagy mod,CHOP inhibitor,b-catenin transl,MT stabilizer,Lmaj promast,Dynein transport
CN(C)S(=O)(=O)c1cccc(C(=O)Nc2cc(Cl)ccc2O)c1,.,.,.,.,.,.
Cc1cc(C)cc(NC(=O)Nc2ccc(Cl)cn2)c1,.,.,.,.,.,.
CC(=O)Nc1ccccc1-c1nc2ccc(C(=O)N3CCN(c4cc(C)ccc4C)CC3)cc2[nH]c1=O,.,.,/,.,56.4,.
COc1ccccc1NS(=O)(=O)c1cc(NC(=O)c2ccc3c(c2)OCCO3)ccc1C,.,.,.,.,57.8,.
O=C(NCC1OCCc2ccccc21)c1ccc(NC(=O)c2cccc(Br)c2)cc1 (centres undefined),.,.,.,.,.,.
COc1ccc(OC)c(S(=O)(=O)Nc2ccc(F)cc2)c1,.,.,.,.,.,.
COc1cc(N)cc(NC(=O)c2ccncc2)c1,.,.,.,.,.,.
CC1(C)CC(n2c(NCCO)nc3c(c2=O)C2(CCCC2)Cc2ccccc2-3)CCO1 (centres undefined),.,/,.,.,99.8,.
CCOc1cc(CN2CCCC(C(=O)c3cccc(C(F)(F)F)c3)C2)ccc1O (centres undefined),.,.,.,.,54,.
CCOC(=O)c1c(NC(=O)c2csc(C)c2)sc(C(C)=O)c1C,.,/,/,.,.,.
COCCCNC(=O)CN1C(=O)/C(=C/c2ccccc2)Sc2ccccc21,/,.,.,/,/,.
CCOc1ccc(NC(=O)CN2C(=O)NC(CCSC)C2=O)cc1 (centres undefined),.,.,.,.,.,.
Cc1nc(NC(=O)c2ccccc2)sc1C1(C)CC(c2c(Cl)cccc2Cl)=NO1 (centres undefined),/,.,.,/,/,.
COc1cc2c(cc1OC)-c1c(OC)c(OC)cc3ccnc(c13)C2=O,.,.,/,.,63,.
Cc1c(C(=O)Nc2ccccc2)sc2nc[nH]c(=O)c12,.,.,.,.,.,.
Cc1ccc(NCC(=O)N/N=C/c2cc3ccccc3nc2Cl)cc1,.,.,.,.,83.7,.
CCOC(=O)COn1c(-c2cccc(Cl)c2)nc2ccc([N+](=O)[O-])cc21,.,.,.,.,.,.
Cc1cc(N/N=C/c2ccncc2)nc2ccccc12,.,.,.,.,73,.
Cc1ccc(C(c2c(C)nn(-c3ccccc3)c2N)c2c(C)nn(-c3ccccc3)c2N)cc1,.,.,/,.,95,.
COc1ccc(-n2cc(-c3ccccc3)[n+]3c2CCCCC3)cc1,.,.,.,.,100.1,.
COc1ccc(S(=O)(=O)Nc2cccc(F)c2)cc1C,.,.,.,.,65.4,.
O=S(=O)(Nc1ccc(S(=O)(=O)Nc2nccs2)cc1)c1ccc2c(c1)OCCO2,.,.,.,.,.,.
Cc1ccc(C)c(N(C(=O)Cc2cccs2)C(C(=O)NC2CCCC2)c2ccc(C)o2)c1 (centres undefined),.,.,.,.,.,.
CCOC(=O)C1CCCN(C(=O)C2c3ccccc3Oc3ccccc32)C1 (centres undefined),.,76,.,.,.,.
CSc1nnc(-c2ccc(C(F)(F)F)nc2C)o1,/,.,.,/,/,.
SMILES,Autophagy mod,CHOP inhibitor,b-catenin transl,MT stabilizer,Lmaj promast,Dynein transport
CCOC(=O)c1c(C)[nH]c(C(=O)OCC(=O)Nc2ccc(OC)c(Cl)c2)c1C,.,87,.,.,.,.
CCOC(=O)Cc1csc(NC(=O)COc2cc(C)cc(C)c2)n1,.,.,.,.,.,.
COc1ccc(S(=O)(=O)N(C)C)cc1NC(=O)CSc1nnc(-c2cccnc2)o1,.,.,.,.,.,.
CCOC(=O)c1nnn(-c2nonc2N)c1CSc1ccccc1,.,.,.,.,.,.
Cc1cc(C)cc(NC(=O)c2cnn(-c3ccccc3)c2C2CCNCC2)c1,.,.,.,.,.,.
O=c1cc(O)c2ccccc2n1Cc1ccccc1Cl,.,.,.,.,.,.
O=C(c1cnc(N2CCN(c3ccccn3)CC2)c2ccccc12)N1CCN(c2cccc(Cl)c2)CC1,.,77.2,.,.,.,.
CCOC(=O)CNC(=O)Cn1cnc2c(nnn2-c2cccc(Cl)c2)c1=O,.,.,.,.,.,.
COc1ccc(C)cc1NC(=O)C(Sc1nnc2ccccn12)c1ccccc1 (centres undefined),.,.,/,.,.,.
C=CCn1c(-c2ccc(C)cc2)nc2ccccc21,.,.,/,.,87,.
